GC-B act – GC-B (human) receptor activation; P20594; HEK293-GC-B cells, CNP EC30, cGMP TR-FRET; 0% at EC30 CNP, 100% saturating CNP; activation, % at 10 µM; actives 0.11% (n = 370,000); AID 1920062;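 active = activation at 10 µM reaching about 35% in either raw or pattern-adjusted values, limit read from the data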
FN deposit inh – fibronectin deposition inhibition. AH1F fibroblasts, Alexa488-fibronectin deposition fluorescence, overnight. inhibition, % at 12.6 µM. actives 0.086% (n = 350,000). AID 743247;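 active = mean inhibition across replicates of 30% or more, regardless of how many single replicates reach that level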;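 note: positive control wells lacked labelled fibronectin entirely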
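Measured by – fluorescence 485/525 nm · System – AH1F fibroblast monolayer, labelled fibronectin deposition · Amount – 10000 cells per well · Buffer or medium – serum-reduced DMEM (2% serum) · Doses – single dose, pinned · Also added – fluorescent fibronectin at 24 nM final · Schedule – 1 h cell attachment, overnight exposure to compound and label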
NSD2 inh – blocks human histone methyltransferase NSD2. NSD2 peptide methylation, AlphaScreen, 120 min. actives 0.54% (n = 310,000). O96028. inhibition, % at 12.5 µM; in the data active = inhibition above about 50%
CASP6 VEID inh – blocks human caspase-6 cleavage activity; actives 0.53% (n = 350,000); purified caspase-6, Z-VEID-R110 cleavage fluorescence; P55212; inhibition, % at 12.5 µM;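 active = mean inhibition across replicates at least about 35%, with every replicate also reaching that limit, limit read from the data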;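 note: 0% = median of neutral control wells and 100% = no fluorescence left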
CaV13 ICDI inh – Primary screen for inhibitors of IQ motif and Ca2+-dependent inactivation inhibitor domain binding in CACNA1D, Förster resonance energy transfer in living cells, …; actives 0.098% (n = 340,000); inhibition, % at 12.3 µM; AID 743397; HEK cells, CFP/YFP FRET ICDI-IQ, plate reader, 10 min; percent FRET-ratio fall versus neutral wells;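 active = mean replicate inhibition of at least 30% and at least 1% of replicates passing that level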;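 note: 0% = median of the neutral control wells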
GC-A act – GC-A (human) enzyme activation; P16066; HEK293 GC-A cells, cGMP TR-FRET, EC30 ANP; 0% at EC30 ANP, 100% saturating ANP; activation, % at 10 µM; actives 0.14% (n = 370,000); AID 1671463; in the data active = activation above about 40%
* = called active by the depositor; . = no result shown; + = active, no number. Sampled rows, rich in hits. Any-hit rate of the full collection: about 0.99%.

SMILES	GC-B act	FN deposit inh	NSD2 inh	CASP6 VEID inh	CaV13 ICDI inh	GC-A act
C[C@@H]1CN([C@H](C)CO)S(=O)(=O)c2ccc(-c3cccc(C#N)c3)cc2O[C@H]1CN(C)C(=O)c1cccnc1	.	7	.	0	.	.
CCN(CC)CCN1C2=C(C(=O)CC(C)(C)C2)C(c2cccc(F)c2)C2=C1CC(C)(C)CC2=O	-6	-1	.	-1	123*	-9
CCN(C(=O)COC(=O)c1oc2ccccc2c1C)c1c(N)n(Cc2ccccc2)c(=O)[nH]c1=O	1	1	1	54*	-2	0
CCCn1nc([N+](=O)[O-])c(C(C#N)c2nc3ccccc3s2)c(Cl)c1=O (stereo unspecified)	2	7	52*	.	-11	3
COc1ccc2c3c([nH]c2c1)[C@H](CO)N(C(=O)c1cccc(F)c1)CC31CCN(C(=O)CC2CC2)CC1	.	.	.	-1	.	.
Cc1ccc(S(=O)(=O)N(C)C[C@@H]2Oc3ccc(NC(=O)Nc4ccc(F)cc4)cc3CC(=O)N([C@@H](C)CO)C[C@H]2C)cc1	.	.	.	0	.	.
COc1ccc(NC(=O)Nc2ccc3c(c2)[C@H]2C[C@@H](CC(=O)N4CCN(C)CC4)O[C@H](CO)[C@H]2O3)cc1	.	.	.	-5	.	.
CCc1nc(SCC(=O)O)c(C#N)c2c1CCCC2	0	1	0	1	-1	1
O=C([C@H]1[C@H](CO)[C@H]2Cn3c(ccc(C4=CCCC4)c3=O)[C@H]2N1Cc1nccs1)N1CCOCC1	.	.	.	0	.	.
CCCn1c(CCl)nc2cc(S(=O)(=O)N3CCOCC3)ccc21	1	-1	-1	0	-5	4
C[C@@H]1CN([C@H](C)CO)C(=O)c2cc(NC(=O)c3ccncc3)ccc2O[C@@H]1CN(C)Cc1ccc2c(c1)OCO2	.	.	.	2	.	.
Cc1cc2c(=Cc3ccc(N(C)C)cc3)c3ccccc3n2[n+]1C	-23	-26	55*	-4	-7	-17
CSc1ccccc1OCc1cc(C(=O)N[C@H]2CCCCNC2=O)no1	2	-1	1	0	-8	62*
CC(=O)N(C)C[C@H]1Oc2ncc(C#CC(C)(C)O)cc2C(=O)N([C@H](C)CO)C[C@H]1C	.	3	.	1	.	.
Nc1ccccc1S(N)(=O)=O	2	4	.	-3	-6	7
O=c1[nH][nH]c2c(N=Cc3ccccc3O)ccc(F)c12	.	.	.	97*	.	.
COC(=O)C1=COC(OC2OC(CO)C(O)C(O)C2O)C2C(C)CC(=O)C12 (stereo unspecified)	-6	.	.	35*	.	3
COc1cc(C(=O)Nc2sc3c(c2C(=O)NCc2ccco2)CCCC3)cc(OC)c1OC	41*	.	-4	.	.	29
C[C@@H]1CCCCO[C@H](CN(C)S(=O)(=O)c2ccc(Cl)cc2)[C@H](C)CN([C@@H](C)CO)C(=O)c2cc(NS(=O)(=O)c3ccccc3)ccc2O1	.	-3	.	2	.	.
CCC(=O)OCCNc1cc(Sc2nc3ccccc3[nH]2)c2nonc2c1[N+](=O)[O-]	27	10	-1	.	-5	43*
O=C(NCCS(=O)(=O)N1CCN(c2ccccc2F)CC1)c1ccc(F)c(F)c1	64*	2	0	-1	-6	0
O=C(CNc1cccc(S(=O)(=O)N2CCCC2)c1)Nc1cccc(Br)c1	0	-3	1	44*	-6	1
CCOC(=O)N1CCN(C2=C(NS(=O)(=O)c3ccc(NC(C)=O)cc3)C(=O)c3ccccc3C2=O)CC1	2	2	48	19	-13	-2
CC(=O)NCc1ccc(C(=O)COC(=O)c2ccc(C#N)cc2)o1	.	.	4	.	.	.
c1ccc(CCNc2ccc3ncc(-c4cccc5ccccc45)n3n2)nc1	14	3	-1	57*	-4	1
Cc1ccn2c(Nc3ccc4c(c3)OCO4)c(-c3ccc(O)cc3)nc2c1	16	4	2	-4	-6	47*
Cc1cc(-c2nc3cccnc3s2)ccc1NS(=O)(=O)c1cccs1	-8	9	.	0	+	9
Cn1cnc(S(=O)(=O)N[C@H]2C=C[C@@H](CC(=O)Nc3ccc(-c4ccccc4)cc3)O[C@H]2CO)c1	.	-6	.	1	.	.

Screening data as filed in PubChem.
